Reference: ChEMBL document CHEMBL2417469, “Synthesis of novel analogs of 2-pyrazoline obtained from [(7-chloroquinolin-4-yl)amino]chalcones and hydrazine as potential antitumor and antimalarial agents” (Eur J Med Chem, 2013)

What was measured:
Format in all cases: functional
NCI-H226 = assay: Cytotoxicity against human NCI-H226 cells after 48 hrs by SRB assay; details: NCI-H226, 48 h
Summary of the method: (§1)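 NCI 60-cell-line screen. Cells preincubated 24 h at 37 °C, 5% CO2; time-zero plates TCA-fixed. Compounds dissolved in DMSO and tested at five concentrations (100, 10, 1.0, 0.1, 0.01 µM) for 48 h continuous exposure. Adherent cells fixed with cold TCA (10% final), then SRB stained; absorbance at 515 nm. GI50, TGI and LC50 calculated from growth relative to time-zero and untreated controls.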

NCI-H460 = assay: Cytotoxicity against human NCI-H460 cells after 48 hrs by SRB assay; details: NCI-H460, 48 h; summary of the method: as §1
T47D = assay: Cytotoxicity against human T47D cells after 48 hrs by SRB assay
Summary of the method: (§2)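 NCI 60-cell screen. Cells grew 24 h (37 °C, 5% CO2) before compound was added. Compounds were in DMSO and diluted in medium with gentamicin, then tested at five levels (100, 10, 1.0, 0.1, 0.01 µM) with 48 h continuous exposure. Adherent cells were fixed with TCA (10% final) and stained with 0.4% SRB, absorbance read at 515 nm. A time-zero plate was included. LC50 is the concentration giving 50% loss of protein relative to time zero.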

HL-60(TB) = assay: Cytotoxicity against human HL-60(TB) cells after 48 hrs by SRB assay; details: HL-60, 48 h; for CC50: read-out: LC50 (the source's name); summary of the method: as §1
RXF 393 = assay: Cytotoxicity against human RXF393 cells after 48 hrs by SRB assay; details: RXF 393, 48 h; summary of the method: as §1
SF-268 = assay: Cytotoxicity against human SF268 cells after 48 hrs by SRB assay; details: SF-268, 48 h; summary of the method: as §1
OVCAR-4 = assay: Cytotoxicity against human OVCAR4 cells after 48 hrs by SRB assay; details: OVCAR-4, 48 h; summary of the method: as §1
UACC-257 = assay: Cytotoxicity against human UACC257 cells after 48 hrs by SRB assay; details: UACC-257, 48 h; summary of the method: as §2
OVCAR-3 = assay: Cytotoxicity against human OVCAR3 cells after 48 hrs by SRB assay; details: OVCAR-3, 48 h; summary of the method: as §1
DU-145 = assay: Cytotoxicity against human DU145 cells after 48 hrs by SRB assay; details: DU-145, 48 h; summary of the method: as §1
Plasmodium falciparum = assay: Antimalarial activity against Plasmodium falciparum NF54 infected in human serum at 20 ug/ml after 48 hrs by fluorometric method
Summary of the method: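 Asynchronous P. falciparum NF54 at 1.5–2% parasitemia, 5% hematocrit in RPMI with 10% human serum, exposed 48 h at 37 °C under 90% N2/5% CO2/5% O2 at the stated concentration; parasite DNA stained with ethidium bromide after proteinase K lysis; viability % = (Flu treated − medium)/(Flu untreated − medium) ×100; triplicate.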

UO-31 = assay: Cytotoxicity against human UO31 cells after 48 hrs by SRB assay; details: UO-31, 48 h; summary of the method: as §2
SF-539 = assay: Cytotoxicity against human SF539 cells after 48 hrs by SRB assay; details: SF-539, 48 h; for CC50: read-out: LC50 (the source's name); summary of the method: as §1
SNB-19 = assay: Cytotoxicity against human SNB19 cells after 48 hrs by SRB assay; details: SNB-19, 48 h; summary of the method: as §2
MDA-MB-435 = assay: Cytotoxicity against human MDA-MB-435 cells after 48 hrs by SRB assay; details: MDA-MB-435, 48 h; summary of the method: as §1
RPMI-8226 = assay: Cytotoxicity against human RPMI8226 cells after 48 hrs by SRB assay; details: RPMI-8226, 48 h; summary of the method: as §1
ACHN = assay: Cytotoxicity against human ACHN cells after 48 hrs by SRB assay; details: for CC50: read-out: LC50 (the source's name); summary of the method: as §1
CCRF-CEM = assay: Cytotoxicity against human CCRF-CEM cells after 48 hrs by SRB assay; summary of the method: as §1
TK-10 = assay: Cytotoxicity against human TK10 cells after 48 hrs by SRB assay; details: TK-10, 48 h; summary of the method: as §2
MDA-MB-231 = assay: Cytotoxicity against human MDA-MB-231 cells after 48 hrs by SRB assay; details: MDA-MB-231, 48 h; summary of the method: as §1
A549 = assay: Cytotoxicity against human A549/ATCC cells after 48 hrs by SRB assay; details: A549, 48 h; for CC50: read-out: LC50 (the source's name); summary of the method: as §1
HCC 2998 = assay: Cytotoxicity against human HCC2998 cells after 48 hrs by SRB assay; details: HCC 2998, 48 h; summary of the method: as §1
[1] = Cytotoxicity against human EKVX cells after 48 hrs by SRB assay; summary of the method: as §1
SN12C = assay: Cytotoxicity against human SN12C cells after 48 hrs by SRB assay; summary of the method: as §1
OVCAR-5 = assay: Cytotoxicity against human OVCAR5 cells after 48 hrs by SRB assay; details: OVCAR-5, 48 h; summary of the method: as §1
UACC-62 = assay: Cytotoxicity against human UACC62 cells after 48 hrs by SRB assay; details: UACC-62, 48 h; for CC50: read-out: LC50 (the source's name); summary of the method: as §2
HOP-62 = assay: Cytotoxicity against human HOP62 cells after 48 hrs by SRB assay; details: HOP-62, 48 h; summary of the method: as §1
SW-620 = assay: Cytotoxicity against human SW620 cells after 48 hrs by SRB assay; details: SW-620, 48 h; summary of the method: as §2
MCF7 = assay: Cytotoxicity against human MCF7 cells after 48 hrs by SRB assay; details: MCF7, 48 h; for CC50: read-out: LC50 (the source's name); summary of the method: as §1
Hs-578T = assay: Cytotoxicity against human Hs578T cells after 48 hrs by SRB assay; summary of the method: as §1
NCI-H23 = assay: Cytotoxicity against human NCI-H23 cells after 48 hrs by SRB assay; details: NCI-H23, 48 h; for CC50: read-out: LC50 (the source's name); summary of the method: as §1
HOP-92 = assay: Cytotoxicity against human HOP92 cells after 48 hrs by SRB assay; details: HOP-92, 48 h; summary of the method: as §1
SNB-75 = assay: Cytotoxicity against human SNB75 cells after 48 hrs by SRB assay; details: SNB-75, 48 h; summary of the method: as §2

SMILES: COc1cc(C2CC(c3ccc(Nc4ccnc5cc(Cl)ccc45)cc3)=NN2C=O)cc(OC)c1OC (centres undefined)
- GI50 (NCI-H226): 34.5 µM
- LC50 (50% lethal concentration) (NCI-H226): > 100 µM
- GI50 (NCI-H460): 4.42 µM
- LC50 (NCI-H460): > 100 µM
- GI50 (T47D): 2.33 µM
- LC50 (concentration giving 50% cell kill relative to time zero) (T47D): > 100 µM
- GI50 (HL-60(TB)): 2.53 µM
- CC50 (HL-60(TB)): 75.8 µM
- GI50 (RXF 393): 2.22 µM
- LC50 (concentration killing 50% of cells) (RXF 393): > 100 µM
- GI50 (SF-268): 28 µM
- LC50 (SF-268): > 100 µM
- GI50 (OVCAR-4): 3.19 µM
- LC50 (OVCAR-4): > 100 µM
- GI50 (UACC-257): 2.84 µM
- LC50 (UACC-257): 55.4 µM
- GI50 (OVCAR-3): 1.91 µM
- LC50 (OVCAR-3): 6.03 µM
- GI50 (DU-145): 6.63 µM
- LC50 (concentration killing 50% of cells) (DU-145): > 100 µM
- inhibition at 20 µg/mL (Plasmodium falciparum): 5.8%
- GI50 (UO-31): 4.96 µM
- LC50 (UO-31): 67.5 µM
- GI50 (SF-539): 2.75 µM
- CC50 (SF-539): 37.6 µM
- GI50 (SNB-19): 18.2 µM
- LC50 (SNB-19): > 100 µM
- GI50 (MDA-MB-435): 2.1 µM
- LC50 (MDA-MB-435): > 100 µM
- GI50 (RPMI-8226): 2.56 µM
- LC50 (concentration killing 50% of cells) (RPMI-8226): > 100 µM
- GI50 (ACHN): 3.24 µM
- CC50 (ACHN): 47 µM
- GI50 (CCRF-CEM): 1.82 µM
- LC50 (concentration killing 50% of cells relative to time zero) (CCRF-CEM): > 100 µM
- GI50 (TK-10): 3.09 µM
- LC50 (concentration giving 50% cell loss vs time zero) (TK-10): 38.6 µM
- GI50 (MDA-MB-231): 4.39 µM
- LC50 (concentration killing 50% of cells present at time zero) (MDA-MB-231): > 100 µM
- GI50 (A549): 6.9 µM
- CC50 (A549): > 100 µM
- GI50 (HCC 2998): 5.52 µM
- LC50 (HCC 2998): > 100 µM
- GI50 [1]: 11.7 µM
- LC50 [1]: > 100 µM
- GI50 (SN12C): 4.37 µM
- LC50 (50% net cell kill relative to time zero) (SN12C): > 100 µM
- GI50 (OVCAR-5): 69.2 µM
- LC50 (OVCAR-5): > 100 µM
- GI50 (UACC-62): 2.2 µM
- CC50 (UACC-62): 59.3 µM
- GI50 (HOP-62): 4.13 µM
- LC50 (50% lethal concentration) (HOP-62): 96.1 µM
- GI50 (SW-620): 3.49 µM
- LC50 (SW-620): > 100 µM
- GI50 (MCF7): 3.23 µM
- CC50 (MCF7): > 100 µM
- GI50 (Hs-578T): 3.24 µM
- LC50 (50% net cell kill) (Hs-578T): > 100 µM
- GI50 (NCI-H23): 20.4 µM
- CC50 (NCI-H23): > 100 µM
- GI50 (HOP-92): 1.83 µM
- LC50 (concentration killing 50% of cells) (HOP-92): > 100 µM
- GI50 (SNB-75): 5.19 µM
- LC50 (50% net cell kill) (SNB-75): > 100 µM

SMILES: Cc1ccc(C2CC(c3ccc(Nc4ccnc5cc(Cl)ccc45)cc3)=NN2C=O)cc1 (centres undefined)
- GI50 (NCI-H226): > 100 µM
- LC50 (50% lethal concentration) (NCI-H226): > 100 µM
- GI50 (NCI-H460): > 100 µM
- LC50 (NCI-H460): > 100 µM
- GI50 (T47D): 1.51 µM
- LC50 (concentration giving 50% cell kill relative to time zero) (T47D): > 100 µM
- GI50 (HL-60(TB)): 2.27 µM
- CC50 (HL-60(TB)): > 100 µM
- GI50 (RXF 393): 4.89 µM
- LC50 (concentration killing 50% of cells) (RXF 393): > 100 µM
- GI50 (SF-268): 8.61 µM
- LC50 (SF-268): > 100 µM
- GI50 (OVCAR-4): 5.15 µM
- LC50 (OVCAR-4): > 100 µM
- GI50 (UACC-257): > 100 µM
- LC50 (UACC-257): > 100 µM
- GI50 (OVCAR-3): 6.82 µM
- LC50 (OVCAR-3): > 100 µM
- GI50 (DU-145): > 100 µM
- LC50 (concentration killing 50% of cells) (DU-145): > 100 µM
- inhibition at 20 µg/mL (Plasmodium falciparum): 0%
- GI50 (UO-31): 5.49 µM
- LC50 (UO-31): > 100 µM
- GI50 (SF-539): > 100 µM
- CC50 (SF-539): > 100 µM
- GI50 (SNB-19): > 100 µM
- LC50 (SNB-19): > 100 µM
- GI50 (MDA-MB-435): 1.95 µM
- LC50 (MDA-MB-435): > 100 µM
- GI50 (RPMI-8226): 2.18 µM
- LC50 (concentration killing 50% of cells) (RPMI-8226): > 100 µM
- GI50 (ACHN): 3.27 µM
- CC50 (ACHN): > 100 µM
- GI50 (CCRF-CEM): 2.25 µM
- LC50 (concentration killing 50% of cells relative to time zero) (CCRF-CEM): > 100 µM
- GI50 (TK-10): > 100 µM
- LC50 (concentration giving 50% cell loss vs time zero) (TK-10): > 100 µM
- GI50 (MDA-MB-231): 6.09 µM
- LC50 (concentration killing 50% of cells present at time zero) (MDA-MB-231): > 100 µM
- GI50 (A549): 9.86 µM
- CC50 (A549): > 100 µM
- GI50 (HCC 2998): 7.44 µM
- LC50 (HCC 2998): > 100 µM
- LC50 [1]: > 100 µM
- GI50 (SN12C): 7.23 µM
- LC50 (50% net cell kill relative to time zero) (SN12C): > 100 µM
- GI50 (OVCAR-5): > 100 µM
- LC50 (OVCAR-5): > 100 µM
- GI50 (UACC-62): 4.13 µM
- CC50 (UACC-62): > 100 µM
- GI50 (HOP-62): > 100 µM
- LC50 (50% lethal concentration) (HOP-62): > 100 µM
- GI50 (SW-620): > 100 µM
- LC50 (SW-620): > 100 µM
- GI50 (MCF7): 8.39 µM
- CC50 (MCF7): > 100 µM
- GI50 (Hs-578T): 5.64 µM
- LC50 (50% net cell kill) (Hs-578T): > 100 µM
- GI50 (NCI-H23): 6.93 µM
- CC50 (NCI-H23): > 100 µM
- GI50 (HOP-92): 2.14 µM
- LC50 (concentration killing 50% of cells) (HOP-92): > 100 µM
- GI50 (SNB-75): > 100 µM
- LC50 (50% net cell kill) (SNB-75): > 100 µM
